Measurements gathered from unrelated publications.
Protocols differ between the studies behind these lines.
Target: Mitogen-activated protein kinase 15 (MAPK15, Homo sapiens, UniProt Q8TD08)
One construct used (Q8TD08 1-544): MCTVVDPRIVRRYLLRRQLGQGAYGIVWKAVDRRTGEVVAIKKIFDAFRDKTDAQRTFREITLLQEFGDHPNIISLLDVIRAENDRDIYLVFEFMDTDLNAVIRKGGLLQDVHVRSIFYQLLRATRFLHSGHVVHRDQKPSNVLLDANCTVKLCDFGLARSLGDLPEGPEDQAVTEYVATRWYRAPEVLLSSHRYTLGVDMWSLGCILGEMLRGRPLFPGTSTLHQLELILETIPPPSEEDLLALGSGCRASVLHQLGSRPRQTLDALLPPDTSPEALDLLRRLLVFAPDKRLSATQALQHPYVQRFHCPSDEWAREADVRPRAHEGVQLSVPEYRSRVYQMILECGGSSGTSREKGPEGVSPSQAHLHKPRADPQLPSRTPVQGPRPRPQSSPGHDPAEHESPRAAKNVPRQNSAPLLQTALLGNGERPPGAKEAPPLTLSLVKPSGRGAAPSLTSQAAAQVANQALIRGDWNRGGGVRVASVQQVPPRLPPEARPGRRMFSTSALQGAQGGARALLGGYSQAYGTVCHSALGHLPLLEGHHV

SMILES	read-out	action	technique	tested at	measurement	result
COc1cc(Nc2cnc(C#N)c(O[C@H](C)CN(C)C)n2)ncc1-c1cnn(C)c1	enzyme activity	inhibitor	radiometric	1 µM	remaining activity	101%
CS(=O)(=O)c1cc(C2(NC(=O)c3cncc4c3cnn4-c3ccc(F)cc3)CC2)ccn1	cell-free assay		competition with immobilised ligand	1 µM	remaining binding	100%
Cc1ccc(C(=O)Nc2ccc(CN3CCN(C)CC3)c(C(F)(F)F)c2)cc1C#Cc1cnc2cccnn12	enzyme activity	inhibitor		23.5 nM	remaining activity	77%
O=C(Nc1cccnn1)N1CCC(=Cc2cccc(Oc3ccc(C(F)(F)F)cn3)c2)CC1	cell-free assay		competition with immobilised ligand	1 µM	remaining binding	83%
FC(F)(F)Oc1cccc(-c2cnc3ccc(-c4ccncc4)nn23)c1	enzyme activity	inhibitor	radiometric	5 µM	activity vs control	17%
COc1cc(/C=C/C(=O)CC(=O)/C=C/c2ccc(O)c(OC)c2)ccc1O	enzyme activity	inhibitor		1 µM	activity vs control	77%
Nc1nc(NC2CCCCC2)sc1C(=O)c1ccccc1	enzyme activity	inhibitor		10 µM	remaining activity	18%
O=C(Nc1cnn(-c2csc(C(=O)NC3COC3)c2)c1)Nc1c(F)cccc1Cl	enzyme activity	inhibitor		5 µM	remaining activity	108%
CC(C)(C)C(=O)c1sc(NC2CCCCC2)nc1N	enzyme activity	inhibitor		10 µM	remaining activity	43%
Cc1c[nH]c2nccc(Oc3c(F)cc(Nc4cc(Cl)nc(N)n4)cc3F)c12	cell-free assay		competition with immobilised ligand	0.1 µM	remaining binding	100%
CC(C)(C)c1nc2c(s1)c1nc(N)ncc1c1ccc(NS(=O)(=O)c3c(F)cccc3F)c(F)c12	enzyme activity	inhibitor	radiometric	1 µM	remaining activity	81%
Cn1c(=O)n(-c2ccc(C(C)(C)C#N)cc2)c2c3cc(-c4cnc5ccccc5c4)ccc3ncc21	enzyme activity	inhibitor		10 µM	remaining activity	94%
CCC(=N\O)/C(C)=C/c1ccc(F)cc1	cell-free assay		competition with immobilised ligand	1 µM	remaining binding	95%
Cn1cnc(Br)c1C1=CN(c2ncnc3[nH]cnc23)CCS1	enzyme activity	inhibitor	radiometric	50 nM	inhibition	17.1%
